Target: T1, PMPMEase (EPL, esterase from porcine liver) (Sus scrofa, UniProt Q29550)
T1 sequence (Q29550 19-566): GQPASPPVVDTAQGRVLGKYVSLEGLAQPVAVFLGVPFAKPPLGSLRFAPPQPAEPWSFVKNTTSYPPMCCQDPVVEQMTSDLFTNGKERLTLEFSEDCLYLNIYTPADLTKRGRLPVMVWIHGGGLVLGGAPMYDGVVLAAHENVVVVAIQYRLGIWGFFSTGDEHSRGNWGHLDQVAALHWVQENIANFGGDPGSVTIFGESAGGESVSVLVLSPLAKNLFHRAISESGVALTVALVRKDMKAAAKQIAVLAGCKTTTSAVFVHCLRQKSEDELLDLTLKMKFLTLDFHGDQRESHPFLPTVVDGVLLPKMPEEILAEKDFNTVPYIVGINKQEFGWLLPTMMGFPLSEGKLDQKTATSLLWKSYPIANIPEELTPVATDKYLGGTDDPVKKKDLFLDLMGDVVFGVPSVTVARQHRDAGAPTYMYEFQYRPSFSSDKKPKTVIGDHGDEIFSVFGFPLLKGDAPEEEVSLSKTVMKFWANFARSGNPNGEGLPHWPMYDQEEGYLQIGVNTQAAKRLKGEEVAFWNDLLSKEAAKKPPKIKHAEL
Assay: HPLC product assay with UV detection, Michaelis-Menten fit
Assay type: biochemical
In short: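 Commercial porcine liver esterase (0.1 to 5 µg per assay, depending on substrate) was incubated with varying concentrations of S-alkylated cysteinyl ester substrates in 100 mM Tris-HCl, pH 7.4, with 5% DMSO at 37°C. Reactions were stopped, and acid products were quantified by reversed-phase HPLC at 260 nm (p-nitrobenzoyl substrates) or 214 nm (others). Base-hydrolysed substrate standards supplied the calibration. Km came from a Michaelis-Menten fit.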

Row | Km [µM] | Compound
1 | 21 ± 4.2 | COC(=O)[C@@H](CSC/C=C(\C)CC/C=C(\C)CCC=C(C)C)NC(C)=O [L-69, (S)-methyl 3-((2E,6E)-3,7,11-trimethyldodeca-2,6,10-trienylthio)-2-acetamidopropanoate]
2 | 11 ± 0.9 | COC(=O)[C@@H](CSC/C=C(\C)CC/C=C(\C)CCC=C(C)C)NC(=O)c1ccc([N+](=O)[O-])cc1 [L-70, (S)-methyl 3-((2E,6E)-3,7,11-trimethyldodeca-2,6,10-trienylthio)-2-(4-nitrobenzamido)propanoate]
3 | 87 ± 12 | COC(=O)[C@H](CSC/C=C(\C)CCC=C(C)C)NC(=O)c1ccc([N+](=O)[O-])cc1 [L-72, (R)-methyl 3-((E)-3,7-dimethylocta-2,6-dienylthio)-2-(4-nitrobenzamido)propanoate]
4 | 505 ± 63 | CCSC[C@H](NC(=O)c1ccc([N+](=O)[O-])cc1)C(=O)OC [L-74, (R)-methyl 2-(4-nitrobenzamido)-3-(ethylthio)propanoate]
5 | 5.9 ± 0.7 | CC(C)=CCC/C(C)=C/CC/C(C)=C/CSC[C@H](NC(=O)c1ccc([N+](=O)[O-])cc1)C(=O)OC(C)C [L-75, (R)-isopropyl 3-((2E,6E)-3,7,11-trimethyldodeca-2,6,10-trienylthio)-2-(4-nitrobenzamido)propanoate]
6 | 11 ± 0.9 | CCOC(=O)[C@H](CSC/C=C(\C)CC/C=C(\C)CCC=C(C)C)NC(=O)c1ccc([N+](=O)[O-])cc1 [L-76, (R)-ethyl 3-((2E,6E)-3,7,11-trimethyldodeca-2,6,10-trienylthio)-2-(4-nitrobenzamido)propanoate]
7 | 294 ± 25 | COC(=O)[C@H](CSCC=C(C)C)NC(=O)c1ccc([N+](=O)[O-])cc1 [L-77, (R)-methyl 3-(3-methylbut-2-enylthio)-2-(4-nitrobenzamido) propanoate]
8 | 15 ± 2.7 | COC(=O)[C@H](CSC/C=C(\C)CC/C=C(\C)CC/C=C(\C)CCC=C(C)C)NC(=O)c1ccc([N+](=O)[O-])cc1 [L-80, (R)-methyl 3-((2E,6E,10E)-3,7,11,15-tetramethylhexadeca-2,6,10,14-tetraenylthio)-2-(4-nitrobenzamido) propanoate]
9 | 960 ± 180 | COC(=O)[C@H](CSCCC(C)C)NC(=O)c1ccc([N+](=O)[O-])cc1 [L-81, (R)-methyl 2-(4-nitrobenzamido)-3-(isopentylthio)propanoate]
10 | 56 ± 9.6 | COC(=O)[C@H](CSCC[C@@H](C)CCC=C(C)C)NC(=O)c1ccc([N+](=O)[O-])cc1 [L-83, (R)-methyl 3-((S)-3,7-dimethyloct-6-enylthio)-2-(4-nitrobenzamido)propanoate]
11 | 53 ± 7 | COC(=O)[C@H](CSCC[C@H](C)CCC=C(C)C)NC(=O)c1ccc([N+](=O)[O-])cc1 [L-86, (R)-methyl 3-((R)-3,7-dimethyloct-6-enylthio)-2-(4-nitrobenzamido)propanoate]
12 | 40.5 ± 3.7 | COC(=O)[C@H](CSCc1ccccc1)NC(=O)c1ccc([N+](=O)[O-])cc1 [L-93, (R)-methyl 2-(4-nitrobenzamido)-3-(benzylthio)propanoate]
13 | 400 ± 115 | COC(=O)CNC(=O)c1ccc([N+](=O)[O-])cc1 [L-102, methyl 2-(4-nitrobenzamido)acetate]
14 | 300 ± 38 | COC(=O)[C@H](C)NC(=O)c1ccc([N+](=O)[O-])cc1 [L-111, (S)-methyl 2-(4-nitrobenzamido)propanoate]
15 | 8.4 ± 0.89 | COC(=O)[C@H](CSC/C=C(\C)CC/C=C(\C)CCC=C(C)C)NC(=O)CNC(=O)c1ccc([N+](=O)[O-])cc1 [RD-18, N-(4-Nitrobenzoylglycyl)-S-(trans, trans-farnesyl)cysteine methyl ester]
16 | 29 ± 2.2 | COC(=O)[C@H](CSC/C=C(\C)CC/C=C(\C)CCC=C(C)C)NC(=O)c1ccc([N+](=O)[O-])cc1 [RD-PNB, (R)-methyl 3-((2E,6E)-3,7,11-trimethyldodeca-2,6,10-trienylthio)-2-(4-nitrobenzamido)propanoate]

Source: PMC2906805 (The open enzyme inhibition journal, 2009)
